Results: ChEMBL document CHEMBL1153560, “In vitro activities of doripenem and six comparator drugs against 423 aerobic and anaerobic bacterial isolates from infected diabetic foot wounds” (2008)
Converted amounts (≈) assume the structure as drawn.

Assays:
Format in all cases: functional
Proteus vulgaris = experiment: Antibacterial activity against Proteus vulgaris isolated from patient with diabetic foot infection assessed as percent resistant isolates after 18 to 24 hrs by broth microdilution method
How it was run: (§1)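 Aerobes subcultured on Trypticase soy blood agar, then broth microdilution in cation-adjusted Mueller-Hinton broth. Trays prepared in-house with twofold dilutions and stored at −70°C. Overnight colonies suspended to about 5 × 10^5 CFU/ml final. Read after 18 to 24 h at 37°C. QC strains included S. aureus ATCC 29213 and E. coli ATCC 25922.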

Corynebacterium jeikeium [1] = experiment: Antibacterial activity against Corynebacterium jeikeium isolated from patient with diabetic foot infection assessed as percent resistant isolates after 48 hrs by broth microdilution method
How it was run: (§2)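 Isolates subcultured on Trypticase soy blood agar. Broth microdilution in cation-adjusted Mueller-Hinton broth with lysed horse blood, using in-house twofold dilution trays stored at −70°C. Inoculum from overnight colonies at about 5 × 10^5 CFU/ml final. Read after 18 to 24 h at 37°C, up to 48 h for some Corynebacterium strains.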

[2] = test system: Corynebacterium urealyticum; experiment: Antibacterial activity against Corynebacterium urealyticum isolated from patient with diabetic foot infection assessed as percent resistant isolates after 48 hrs by broth microdilution method; how it was run: as §2
Corynebacterium striatum = experiment: Antibacterial activity against Corynebacterium striatum isolated from patient with diabetic foot infection assessed as percent resistant isolates after 48 hrs by broth microdilution method; how it was run: as §2
Corynebacterium accolens = experiment: Antibacterial activity against Corynebacterium accolens isolated from patient with diabetic foot infection assessed as percent resistant isolates after 48 hrs by broth microdilution method; how it was run: as §2
[3] = test system: Staphylococcus haemolyticus; experiment: Antibacterial activity against Staphylococcus haemolyticus isolated from patient with diabetic foot infection after 18 to 24 hrs by broth microdilution method
Streptococcus pyogenes = experiment: Antibacterial activity against Streptococcus pyogenes isolated from patient with diabetic foot infection after 18 to 24 hrs by broth microdilution method
How it was run: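 Streptococcal isolates were subcultured on Trypticase soy blood agar. Broth microdilution used cation-adjusted Mueller-Hinton broth with lysed horse blood, in in-house trays of serial twofold drug dilutions stored at −70°C. Overnight colonies were suspended to a final inoculum of approximately 5 × 10^5 CFU/ml. MIC was read after 18 to 24 h incubation at 37°C.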

Corynebacterium xerosis [4] = experiment: Antibacterial activity against Corynebacterium xerosis isolated from patient with diabetic foot infection assessed as percent resistant isolates after 48 hrs by broth microdilution method; how it was run: as §2
[5] = test system: Staphylococcus haemolyticus; experiment: Antibacterial activity against Staphylococcus haemolyticus isolated from patient with diabetic foot infection assessed as percent resistant isolates after 18 to 24 hrs by broth microdilution method
Corynebacterium jeikeium [6] = experiment: Antibacterial activity against Corynebacterium jeikeium isolated from patient with diabetic foot infection after 48 hrs by broth microdilution method
How it was run: (§3)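 Isolates were subcultured on Trypticase soy blood agar. Broth microdilution used cation-adjusted Mueller-Hinton broth with lysed horse blood, in-house trays of twofold drug dilutions stored at −70°C. Colonies from overnight growth gave a final inoculum of about 5 × 10^5 CFU/ml. Trays were read after 18 to 24 h at 37°C, up to 48 h for some strains.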

Corynebacterium xerosis [7] = experiment: Antibacterial activity against Corynebacterium xerosis isolated from patient with diabetic foot infection after 48 hrs by broth microdilution method; how it was run: as §3
Staphylococcus aureus [8] = experiment: Antibacterial activity against methicillin-resistant Staphylococcus aureus isolated from patient with diabetic foot infection after 18 to 24 hrs by broth microdilution method
How it was run: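 Isolates grown on Trypticase soy blood agar, then tested by broth microdilution in unsupplemented cation-adjusted Mueller-Hinton broth. In-house trays held serial twofold drug dilutions and were stored at −70°C. Overnight colonies were suspended to a final inoculum near 5 × 10^5 CFU/ml, and trays read after 18–24 h at 37°C. QC strains: S. aureus ATCC 29213, E. coli ATCC 25922.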

Corynebacterium = experiment: Antibacterial activity against multi drug-resistant Corynebacterium assessed as percent of susceptible isolates at =< 4 ug/ml by NCCLS M7-A6 method
Escherichia coli [9] = experiment: Antibacterial activity against Escherichia coli isolated from patient with diabetic foot infection assessed as percent resistant isolates after 18 to 24 hrs by broth microdilution method; how it was run: as §1
Klebsiella oxytoca [10] = experiment: Antibacterial activity against Klebsiella oxytoca isolated from patient with diabetic foot infection assessed as percent resistant isolates after 18 to 24 hrs by broth microdilution method; how it was run: as §1
Enterococcus faecalis = experiment: Antibacterial activity against Enterococcus faecalis after 44 to 48 hrs by agar dilution method
Escherichia coli [11] = experiment: Antibacterial activity against Escherichia coli isolated from patient with diabetic foot infection after 18 to 24 hrs by broth microdilution method
How it was run: (§4)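 Isolates were subcultured on Trypticase soy blood agar and tested by broth microdilution in cation-adjusted Mueller-Hinton broth. In-house trays of twofold drug dilutions were stored at −70°C. Overnight colonies gave a final inoculum of about 5 × 10^5 CFU/ml. Plates were read after 18 to 24 h at 37°C.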

Clostridioides difficile = experiment: Antibacterial activity against Clostridium difficile ATCC 700057 after 44 to 48 hrs by agar dilution method
How it was run: (§5)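 CLSI M11-A7 agar dilution: serial twofold drug dilutions made on the test day and added to molten agar. Spots of 10^5 CFU were applied by replicator, with drug-free control plates inoculated before and after each set. Incubation was 44 to 48 h at 37°C in an anaerobic chamber. MIC was the lowest concentration giving no growth or a marked change in growth versus controls.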

Klebsiella aerogenes = experiment: Antibacterial activity against Enterobacter aerogenes isolated from patient with diabetic foot infection after 18 to 24 hrs by broth microdilution method; how it was run: as §4
Klebsiella oxytoca [12] = experiment: Antibacterial activity against Klebsiella oxytoca isolated from patient with diabetic foot infection after 18 to 24 hrs by broth microdilution method; how it was run: as §4
Klebsiella pneumoniae = experiment: Antibacterial activity against Klebsiella pneumoniae isolated from patient with diabetic foot infection after 18 to 24 hrs by broth microdilution method; how it was run: as §4
Staphylococcus aureus [13] = experiment: Antibacterial activity against Staphylococcus aureus ATCC 29213 after 44 to 48 hrs by agar dilution method
Escherichia coli [14] = experiment: Antibacterial activity against Escherichia coli ATCC 25922 after 44 to 48 hrs by agar dilution method
Bacteroides fragilis = experiment: Antibacterial activity against Bacteroides fragilis ATCC 25285 after 44 to 48 hrs by agar dilution method; how it was run: as §5

SMILES	Activity (Proteus vulgaris)	MIC50 [3]	MIC90 [3]	MIC50 (Streptococcus pyogenes)	MIC90 (Streptococcus pyogenes)	Activity [5]	MIC50 (Corynebacterium jeikeium [6])	MIC90 (Corynebacterium jeikeium [6])	MIC50 (Corynebacterium xerosis [7])	MIC90 (Corynebacterium xerosis [7])	MIC50 (Staphylococcus aureus [8])	MIC90 (Staphylococcus aureus [8])	further results
CCC[C@@H]1C[C@@H](C(=O)N[C@@H]([C@H]2O[C@H](SC)[C@H](O)[C@@H](O)[C@H]2O)[C@H](C)Cl)N(C)C1 [CLINDAMYCIN]	0%	0.125 µg/mL (≈ 0.294 µM)	8 µg/mL (≈ 18.8 µM)	0.125 µg/mL (≈ 0.294 µM)	> 64 µg/mL	13%	> 64 µg/mL	> 64 µg/mL	2 µg/mL (≈ 4.71 µM)	> 64 µg/mL	0.125 µg/mL (≈ 0.294 µM)	> 64 µg/mL	Activity (Corynebacterium jeikeium [1]): 100%; Activity [2]: 100%; Activity (Corynebacterium striatum): 78%; Activity (Corynebacterium accolens): 78%; Activity (Corynebacterium xerosis [4]): 78%
C[C@@H](O)[C@H]1C(=O)N2C(C(=O)O)=C(S[C@@H]3CN[C@H](CNS(N)(=O)=O)C3)[C@H](C)[C@H]12 [DORIPENEM]	0%	0.5 µg/mL (≈ 1.19 µM)	16 µg/mL (≈ 38 µM)	≤ 0.015 µg/mL	≤ 0.015 µg/mL	73%	1 µg/mL (≈ 2.38 µM)	8 µg/mL (≈ 19 µM)	0.125 µg/mL (≈ 0.297 µM)	0.25 µg/mL (≈ 0.595 µM)	0.5 µg/mL (≈ 1.19 µM)	8 µg/mL (≈ 19 µM)	Activity (Corynebacterium): 40%; Activity (Escherichia coli [9]): 0%; Activity (Klebsiella oxytoca [10]): 0%; MIC (Enterococcus faecalis): 2 µg/mL (≈ 4.76 µM); MIC50 (Escherichia coli [11]): 0.03 µg/mL (≈ 0.0713 µM); MIC90 (Escherichia coli [11]): 0.03 µg/mL (≈ 0.0713 µM); MIC (Clostridioides difficile): 2 µg/mL (≈ 4.76 µM); MIC50 (Klebsiella aerogenes): 0.06 µg/mL (≈ 0.143 µM); MIC90 (Klebsiella aerogenes): 0.25 µg/mL (≈ 0.595 µM); MIC50 (Klebsiella oxytoca [12]): 0.06 µg/mL (≈ 0.143 µM); MIC90 (Klebsiella oxytoca [12]): 0.125 µg/mL (≈ 0.297 µM); MIC50 (Klebsiella pneumoniae): 0.06 µg/mL (≈ 0.143 µM); MIC90 (Klebsiella pneumoniae): 0.125 µg/mL (≈ 0.297 µM); MIC (Staphylococcus aureus [13]): 0.03 µg/mL (≈ 0.0713 µM); MIC (Escherichia coli [14]): ≤ 0.015 µg/mL; MIC (Bacteroides fragilis): 0.125 µg/mL (≈ 0.297 µM)
